Experimental data reported in ChEMBL document CHEMBL1828551, “Synthesis, biochemical and molecular modelling studies of antiproliferative azetidinones causing microtubule disruption and mitotic catastrophe” (Eur J Med Chem, 2011).
Calls of active or inactive are those of the source. No cut-off for these calls is given here.

How the values were obtained:
MCF7 [1] = assay: Antiproliferative activity against ER expressing human MCF7 cells after 72 hrs by MTT assay; type: functional, cell-based; settings: MCF7, 72 h
Method in brief: (§1)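 Cells seeded at 2.5×10^4 cells/mL, held 24 h at 37°C, then dosed from ethanol stocks over 1 nM–100 μM for 72 h; vehicle 1% v/v ethanol. MTT added to 1 mg/mL final, 2 h in dark at 37°C, DMSO solubilisation 20 min RT, absorbance read. Viability set relative to untreated controls; IC50 from % viability vs concentration. Triplicate wells, ≥3 experiments, mean ± SEM. MCF-7 grown in MEM with 10% FBS, 2 mM glutamine and 1% non-essential amino acids; MDA-MB-231 grown in DMEM with 10% FBS and 2 mM glutamine.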

MDA-MB-231 [2] = assay: Antiproliferative activity against ER-independent human MDA-MB-231 cells assessed as cell death at 10 uM after 72 hrs by LDH assay
MDA-MB-231 [3] = assay: Antiproliferative activity against ER-independent human MDA-MB-231 cells after 72 hrs by MTT assay; type: functional, cell-based; settings: MDA-MB-231, 72 h; method in brief: as §1
MCF7 [4] = assay: Antimitotic activity in human MCF7 cells assessed as mitotic catastrophe at 500 nM after 16 hrs using DAPI staining based immunofluorescence analysis; type: functional, cell-based
Method in brief: (§2)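 MCF-7 cells seeded at 1×10^5 per well on chamber glass slides, exposed 16 h (vehicle 1% v/v ethanol). Permeabilised with 0.1% Triton X-100 in PBS, fixed in methanol 30 min at -20°C, blocked in 5% BSA. Stained with DM1A anti-tubulin (1:20, 1 h RT), then FITC rabbit anti-mouse (1:200, 1 h RT). Mounted with DAPI and imaged by confocal microscopy; three separate experiments.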

Bos taurus = species on record: Bos taurus; assay: Inhibition of bovine tubulin polymerization at 10 uM after 60 mins by spectrophotometric analysis
Method in brief: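 Purified bovine brain tubulin in G-PEM buffer (80 mM PIPES pH 6.9, 0.5 mM MgCl2, 1 mM EGTA, 1 mM GTP, 10.2% glycerol) was mixed with drug at 10 μM or 1% ethanol vehicle. Assembly was started by warming from 4 to 37°C and turbidity read at 340 nm every 30 s for 60 min at 37°C. Run in triplicate.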

MCF7 [5] = assay: Cell cycle arrest in human MCF7 cells assessed as appearance of polyploidy at 500 nM after 48 hrs by propidium iodide staining based flow cytometric analysis (reference value: 8.33+/-2.5%); type: functional
MCF7 [6] = assay: Cell cycle arrest in human MCF7 cells assessed as accumulation at G2/M phase at 500 nM after 48 hrs by propidium iodide staining based flow cytometric analysis (reference value: 52.02+/-5.9%); type: functional
MCF7 [7] = assay: Cell cycle arrest in human MCF7 cells assessed as accumulation at G1 phase at 500 nM after 48 hrs by propidium iodide staining based flow cytometric analysis (reference value: 60.22+/-3.1%); type: functional
MCF7 [8] = assay: Cell cycle arrest in human MCF7 cells assessed as accumulation at S phase at 500 nM after 48 hrs by propidium iodide staining based flow cytometric analysis (reference value: 8.77+/-0.9%); type: functional
MCF7 [9] = assay: Effect on microtubule network in human MCF7 cells assessed as microtubule depolymerization at 500 nM after 16 hrs by confocal microscopic analysis; type: functional, cell-based; method in brief: as §2
MCF7 [10] = assay: Cell cycle arrest in human MCF7 cells assessed as accumulation at sub-G1 phase at 500 nM after 48 hrs by propidium iodide staining based flow cytometric analysis (reference value: 1.65+/-0.38%); type: functional
MCF7 [11] = assay: Antiproliferative activity against ER expressing human MCF7 cells assessed as cell death at 10 uM after 72 hrs by LDH assay
MCF7 [12] = assay: Cell cycle arrest in human MCF7 cells assessed as accumulation at S phase at 100 nM after 48 hrs by propidium iodide staining based flow cytometric analysis (reference value: 8.77+/-0.9%); type: functional
MCF7 [13] = assay: Cell cycle arrest in human MCF7 cells assessed as accumulation at G2/M phase at 100 nM after 48 hrs by propidium iodide staining based flow cytometric analysis (reference value: 52.02+/-5.9%); type: functional
MCF7 [14] = assay: Cell cycle arrest in human MCF7 cells assessed as accumulation at G1 phase at 100 nM after 48 hrs by propidium iodide staining based flow cytometric analysis (reference value: 60.22+/-3.1%); type: functional
MCF7 [15] = assay: Cell cycle arrest in human MCF7 cells assessed as appearance of polyploidy at 100 nM after 48 hrs by propidium iodide staining based flow cytometric analysis (reference value: 8.33+/-2.5%); type: functional
MCF7 [16] = assay: Cell cycle arrest in human MCF7 cells assessed as accumulation at sub-G1 phase at 100 nM after 48 hrs by propidium iodide staining based flow cytometric analysis (reference value: 1.65+/-0.38%); type: functional
MCF7 [17] = assay: Effect on microtubule network in human MCF7 cells assessed as microtubule depolymerization at 100 nM after 16 hrs by confocal microscopic analysis; type: functional, cell-based; method in brief: as §2
MCF7 [18] = assay: Antimitotic activity in human MCF7 cells assessed as mitotic catastrophe at 100 nM after 16 hrs using DAPI staining based immunofluorescence analysis; type: functional, cell-based; method in brief: as §2

Row | Structure (SMILES) | IC50 (MCF7 [1]) [nM] | Activity (MDA-MB-231 [2]) [%] | IC50 (MDA-MB-231 [3]) [µM] | other results
1 | COc1cc(N2C(=O)[C@H](c3ccccc3)[C@H]2c2ccc(OC)c(OC)c2OC)cc(OC)c1OC | 1120 | 6.1 | 1.96 | 
2 | COc1cc(N2C(=O)C(c3ccccc3)C2(c2ccccc2)c2ccccc2)cc(OC)c1OC (stereo unspecified) | 3840 |  |  | 
3 | COc1ccc(C2(c3ccccc3)C(c3ccccc3)C(=O)N2c2cc(OC)c(OC)c(OC)c2)cc1 (stereo unspecified) | 430 |  |  | 
4 | COc1ccc(C2(c3ccc(OC)cc3)C(c3ccccc3)C(=O)N2c2cc(OC)c(OC)c(OC)c2)cc1 (stereo unspecified) | 640 |  |  | 
5 | CCOc1ccc([C@@H]2[C@@H](c3ccccc3)C(=O)N2c2cc(OC)c(OC)c(OC)c2)cc1 (relative stereo) | 220 | 5.4 | 0.83 | Activity (MCF7 [4]): Active; inhibition (Bos taurus): Active; Activity (MCF7 [5]): 7.4%; Activity (MCF7 [6]): 47.53%; Activity (MCF7 [7]): 21.18%; Activity (MCF7 [8]): 9.49%; Activity (MCF7 [9]): Active; Activity (MCF7 [10]): 13.97%
6 | COc1cc(N2C(=O)[C@H](c3ccccc3)[C@H]2c2ccc(F)cc2)cc(OC)c1OC (relative stereo) | 350 | 0 | 1.14 | 
7 | COc1cc(N2C(=O)[C@H](c3ccccc3)[C@H]2c2ccc(N(C)C)cc2)cc(OC)c1OC (relative stereo) | 850 |  | 5.66 | Activity (MCF7 [11]): 10.4%
8 | COc1cc(OC)c([C@@H]2[C@@H](c3ccccc3)C(=O)N2c2cc(OC)c(OC)c(OC)c2)c(OC)c1 (relative stereo) | 18700 | 0 | 5.74 | 
9 | COc1cc([C@@H]2[C@@H](c3ccccc3)C(=O)N2c2cc(OC)c(OC)c(OC)c2)cc(OC)c1OC (relative stereo) | 69800 | 0 | 65.6 | 
10 | COc1cc(OC)c([C@@H]2[C@@H](c3ccccc3)C(=O)N2c2cc(OC)c(OC)c(OC)c2)cc1OC (relative stereo) | 46900 | 0 | 38.9 | 
11 | COc1ccc([C@@H]2[C@@H](c3ccccc3)C(=O)N2c2cc(OC)c(OC)c(OC)c2)cc1OC (relative stereo) | 460 | 0 | 0.53 | Activity (MCF7 [11]): 3%
12 | COc1ccc([C@@H]2[C@@H](c3ccccc3)C(=O)N2c2cc(OC)c(OC)c(OC)c2)cc1Br (relative stereo) | 1420 |  |  | 
13 | COc1cc(N2C(=O)[C@H](c3ccccc3)[C@H]2c2ccc3ccccc3c2)cc(OC)c1OC (relative stereo) | 440 |  |  | 
14 | COc1ccc(/C=C/[C@@H]2[C@@H](c3ccccc3)C(=O)N2c2cc(OC)c(OC)c(OC)c2)cc1 (relative stereo) | 1990 |  |  | 
15 | COc1ccc([C@@H]2[C@@H](c3ccccc3)C(=O)N2Cc2cc(OC)c(OC)c(OC)c2)cc1 (relative stereo) | 38600 |  |  | 
16 | COc1ccc(/C=C\c2cc(OC)c(OC)c(OC)c2)cc1O [COMBRETASTATIN A4] | 5 | 4.3 |  | Activity (MCF7 [12]): 10.66%; Activity (MCF7 [13]): 52.02%; inhibition (Bos taurus): Active; Activity (MCF7 [14]): 23.57%; Activity (MCF7 [11]): 5.5%; Activity (MCF7 [15]): 8.36%; Activity (MCF7 [16]): 9.43%; Activity (MCF7 [17]): Active; Activity (MCF7 [18]): Active
